ChEMBL document CHEMBL4680083, “Identification of Tricyclic Agonists of Sphingosine-1-phosphate Receptor 1 (S1P) Employing Ligand-Based Drug Design” (J Med Chem, 2016)

What was measured:
[1] = Tmax in rat at 1 mg/kg, po or 1 mg/kg, iv; assay type: ADME, organism-based; settings: in vivo
[2] = Volume of distribution at steady state in rat at 1 mg/kg, po or 1 mg/kg, iv; assay type: ADME, organism-based; settings: in vivo, read-out: Vdss
[3] = tested on: Rattus norvegicus; assay: Reduction in circulating lymphocytes count in Lewis rat blood at 1 mg/kg, po measured at 24 hrs by hematology analyzer based analysis; assay type: functional; design: scale not given: the % may be the effect or the level left
Outline: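 Lewis rats were given an oral dose as a solution or suspension in PEG300, with controls receiving vehicle only. Blood was taken by retro-orbital bleeding under isoflurane at 4 and 24 h. Lymphocytes were counted on a hematology analyzer. Reduction is relative to the vehicle group, averaged over the animals in each group (n = 3−4).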

[4] = biological target: T1, Sphingosine 1-phosphate receptor 1 (Homo sapiens, UniProt P21453); assay: Binding affinity to human S1P1
[5] = Metabolic stability in mouse assessed as half-life; assay type: ADME
[6] = tested on: Rattus norvegicus; assay: Reduction in circulating lymphocytes count in Lewis rat blood assessed as effective dose administered orally measured at 4 to 24 hrs by hematology analyzer based analysis; assay type: functional; settings: po, time 4-24 hrs
[7] = Metabolic stability in human assessed as half-life; assay type: ADME
[8] = Half-life in mouse at 5 mg/kg, po or 2 mg/kg, iv; assay type: ADME, organism-based; settings: in vivo
[9] = Half-life in rat at 1 mg/kg, po or 1 mg/kg, iv; assay type: ADME, organism-based; settings: in vivo
[10] = Protein binding in mouse assessed as bound fraction; assay type: ADME; settings: read-out: PB (converted)
[11] = biological target: Cytochrome P450 2C9 (Homo sapiens, UniProt P11712); assay: Inhibition of CYP2C9 (unknown origin); assay type: ADME
[12] = Tmax in dog at 0.1 mg/kg, po or 0.1 mg/kg, iv; assay type: ADME, organism-based, Canis lupus familiaris; settings: in vivo
[13] = Oral bioavailability in rat at 1 mg/kg; assay type: ADME, organism-based; settings: in vivo
[14] = biological target: T2, Cytochrome P450 2C8 (Homo sapiens, UniProt P10632); assay: Inhibition of CYP2C8 (unknown origin); assay type: ADME
T2 sequence (P10632 whole entry): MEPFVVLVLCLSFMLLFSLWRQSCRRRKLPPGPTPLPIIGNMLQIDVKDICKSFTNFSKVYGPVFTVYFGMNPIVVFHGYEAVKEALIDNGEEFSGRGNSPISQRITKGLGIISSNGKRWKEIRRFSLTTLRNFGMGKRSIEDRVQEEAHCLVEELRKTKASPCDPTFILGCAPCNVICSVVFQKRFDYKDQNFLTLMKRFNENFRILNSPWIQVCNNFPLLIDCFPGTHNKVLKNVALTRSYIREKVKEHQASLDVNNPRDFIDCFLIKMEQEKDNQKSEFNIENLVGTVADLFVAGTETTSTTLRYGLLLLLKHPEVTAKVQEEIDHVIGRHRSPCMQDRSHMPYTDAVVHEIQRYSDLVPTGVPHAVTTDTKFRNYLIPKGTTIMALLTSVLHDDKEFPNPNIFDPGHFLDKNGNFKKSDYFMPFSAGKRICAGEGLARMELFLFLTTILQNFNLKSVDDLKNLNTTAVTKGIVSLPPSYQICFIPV

[15] = Cmax in rat at 1 mg/kg, po or 1 mg/kg, iv; assay type: ADME, organism-based; design: dose 1 mg/kg; settings: in vivo
[16] = Protein binding in rat assessed as bound fraction; assay type: ADME; settings: read-out: PB (converted)
[17] = AUC in cynomolgus monkey at 0.5 mg/kg, po; assay type: ADME, organism-based, Macaca fascicularis; design: dose 0.5 mg/kg; settings: in vivo
[18] = Metabolic stability in rat assessed as half-life; assay type: ADME
[19] = biological target: Voltage-gated inwardly rectifying potassium channel KCNH2 (Homo sapiens, UniProt Q12809); assay: Inhibition of human ERG by patch clamp assay
[20] = Tmax in mouse at 5 mg/kg, po or 2 mg/kg, iv; assay type: ADME, organism-based; settings: in vivo
[21] = Volume of distribution at steady state in cynomolgus monkey at 0.5 mg/kg, po or 0.5 mg/kg, iv; assay type: ADME, organism-based, Macaca fascicularis; settings: in vivo, read-out: Vdss
[22] = Plasma concentration in Lewis rat at 1 mg/kg, po measured at 4 hr; assay type: ADME, organism-based; settings: Lewis, plasma
Outline: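 Lewis rats received a single oral 1.0 mg/kg dose as solution or suspension in PEG300. Blood was drawn retro-orbitally under isoflurane at 4 h and 24 h, within the blood lymphocyte reduction study. n = 3−4 per group, group mean reported.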

[23] = Oral bioavailability in dog at 0.1 mg/kg; assay type: ADME, organism-based, Canis lupus familiaris; settings: in vivo
[24] = biological target: T3, Cytochrome P450 1A2 (Homo sapiens, UniProt P05177); assay: Inhibition of CYP1A2 (unknown origin); assay type: ADME
T3 sequence (P05177 whole entry): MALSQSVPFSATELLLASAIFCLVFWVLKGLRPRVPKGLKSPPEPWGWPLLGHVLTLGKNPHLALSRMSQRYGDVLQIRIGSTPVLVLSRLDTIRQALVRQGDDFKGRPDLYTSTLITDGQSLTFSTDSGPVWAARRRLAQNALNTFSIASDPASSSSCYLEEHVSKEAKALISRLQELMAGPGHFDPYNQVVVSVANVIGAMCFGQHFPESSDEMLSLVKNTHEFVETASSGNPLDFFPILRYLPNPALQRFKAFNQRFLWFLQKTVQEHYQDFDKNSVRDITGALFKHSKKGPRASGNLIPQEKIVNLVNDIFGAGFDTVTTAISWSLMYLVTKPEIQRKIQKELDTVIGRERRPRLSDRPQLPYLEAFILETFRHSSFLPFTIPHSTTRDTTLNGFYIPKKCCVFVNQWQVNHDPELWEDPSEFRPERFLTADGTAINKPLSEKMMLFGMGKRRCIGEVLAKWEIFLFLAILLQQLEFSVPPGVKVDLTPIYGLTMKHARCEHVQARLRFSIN

[25] = biological target: T4, Nuclear receptor subfamily 1 group I member 2 (Homo sapiens, UniProt O75469); assay: Transactivation of PXR (unknown origin); assay type: ADME
T4 sequence (O75469 whole entry): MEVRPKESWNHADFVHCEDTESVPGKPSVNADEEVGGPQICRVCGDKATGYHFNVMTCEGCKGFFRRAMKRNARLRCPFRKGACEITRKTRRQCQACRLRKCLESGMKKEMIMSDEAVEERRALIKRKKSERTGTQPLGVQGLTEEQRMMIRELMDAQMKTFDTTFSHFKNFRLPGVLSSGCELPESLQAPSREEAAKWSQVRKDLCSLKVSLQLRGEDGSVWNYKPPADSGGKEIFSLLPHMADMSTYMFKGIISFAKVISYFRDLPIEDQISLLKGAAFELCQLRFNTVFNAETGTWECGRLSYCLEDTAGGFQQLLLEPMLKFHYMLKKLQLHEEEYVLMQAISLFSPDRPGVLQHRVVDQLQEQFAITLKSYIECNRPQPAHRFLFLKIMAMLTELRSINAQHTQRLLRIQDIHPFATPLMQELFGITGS

[26] = biological target: Sphingosine 1-phosphate receptor 3 (Homo sapiens, UniProt Q99500); assay: Agonist activity at human S1P3 expressed in CHO cell membranes assessed as stimulation of [35S]-GTPgamma-S binding measured after 45 mins by liquid scintillation counting method; design: species or system Cell membrane
[27] = biological target: T1, Sphingosine 1-phosphate receptor 1; assay: Agonist activity at human S1P1 assessed as stimulation of cAMP accumulation; assay type: functional
[28] = AUC in mouse at 5 mg/kg, po; assay type: ADME, organism-based; design: dose 5 mg/kg; settings: in vivo
[29] = Volume of distribution at steady state in mouse at 5 mg/kg, po or 2 mg/kg, iv; assay type: ADME, organism-based; settings: in vivo, read-out: Vdss

T1 sequence (P21453 whole entry): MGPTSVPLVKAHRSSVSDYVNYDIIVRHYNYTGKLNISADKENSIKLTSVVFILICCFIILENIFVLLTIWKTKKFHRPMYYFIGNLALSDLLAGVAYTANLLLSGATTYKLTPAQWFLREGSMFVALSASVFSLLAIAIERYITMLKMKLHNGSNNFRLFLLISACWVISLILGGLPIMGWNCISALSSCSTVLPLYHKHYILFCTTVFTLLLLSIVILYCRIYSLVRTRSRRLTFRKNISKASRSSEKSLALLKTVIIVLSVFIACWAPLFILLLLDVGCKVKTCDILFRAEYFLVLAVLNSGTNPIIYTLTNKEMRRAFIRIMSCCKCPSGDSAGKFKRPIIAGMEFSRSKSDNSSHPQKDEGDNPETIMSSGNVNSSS
Sequence of Voltage-gated inwardly rectifying potassium channel KCNH2 (Q12809 whole entry): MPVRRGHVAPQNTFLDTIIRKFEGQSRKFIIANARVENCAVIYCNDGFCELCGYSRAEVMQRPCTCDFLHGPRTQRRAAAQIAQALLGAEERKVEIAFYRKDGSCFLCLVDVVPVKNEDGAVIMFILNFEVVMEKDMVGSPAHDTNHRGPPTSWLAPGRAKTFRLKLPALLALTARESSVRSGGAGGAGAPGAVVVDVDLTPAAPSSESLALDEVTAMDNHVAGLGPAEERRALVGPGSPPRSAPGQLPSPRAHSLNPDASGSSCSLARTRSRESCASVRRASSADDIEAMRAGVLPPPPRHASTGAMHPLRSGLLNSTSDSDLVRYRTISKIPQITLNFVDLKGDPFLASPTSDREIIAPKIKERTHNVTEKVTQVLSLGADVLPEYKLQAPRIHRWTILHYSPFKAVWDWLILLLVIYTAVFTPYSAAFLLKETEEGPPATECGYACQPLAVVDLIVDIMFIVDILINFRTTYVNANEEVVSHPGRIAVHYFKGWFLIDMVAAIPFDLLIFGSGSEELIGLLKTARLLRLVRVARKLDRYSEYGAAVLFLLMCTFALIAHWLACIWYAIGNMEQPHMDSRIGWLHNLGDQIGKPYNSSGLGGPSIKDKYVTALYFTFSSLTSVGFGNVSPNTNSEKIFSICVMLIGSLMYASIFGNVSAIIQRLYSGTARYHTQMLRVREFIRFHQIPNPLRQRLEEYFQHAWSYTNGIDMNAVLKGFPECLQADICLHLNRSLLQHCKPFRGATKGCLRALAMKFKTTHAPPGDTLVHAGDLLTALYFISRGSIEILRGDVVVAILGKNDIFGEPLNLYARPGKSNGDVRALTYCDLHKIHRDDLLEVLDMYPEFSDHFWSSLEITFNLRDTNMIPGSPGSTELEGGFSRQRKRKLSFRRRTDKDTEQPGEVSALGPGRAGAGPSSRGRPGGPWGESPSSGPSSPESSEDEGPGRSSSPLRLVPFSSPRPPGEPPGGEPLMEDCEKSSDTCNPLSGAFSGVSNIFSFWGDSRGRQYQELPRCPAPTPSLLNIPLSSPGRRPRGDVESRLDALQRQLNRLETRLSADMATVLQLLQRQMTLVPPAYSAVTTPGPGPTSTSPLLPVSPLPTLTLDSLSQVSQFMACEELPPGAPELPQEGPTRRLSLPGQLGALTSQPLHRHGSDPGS
Sequence of Cytochrome P450 2C9 (P11712 whole entry): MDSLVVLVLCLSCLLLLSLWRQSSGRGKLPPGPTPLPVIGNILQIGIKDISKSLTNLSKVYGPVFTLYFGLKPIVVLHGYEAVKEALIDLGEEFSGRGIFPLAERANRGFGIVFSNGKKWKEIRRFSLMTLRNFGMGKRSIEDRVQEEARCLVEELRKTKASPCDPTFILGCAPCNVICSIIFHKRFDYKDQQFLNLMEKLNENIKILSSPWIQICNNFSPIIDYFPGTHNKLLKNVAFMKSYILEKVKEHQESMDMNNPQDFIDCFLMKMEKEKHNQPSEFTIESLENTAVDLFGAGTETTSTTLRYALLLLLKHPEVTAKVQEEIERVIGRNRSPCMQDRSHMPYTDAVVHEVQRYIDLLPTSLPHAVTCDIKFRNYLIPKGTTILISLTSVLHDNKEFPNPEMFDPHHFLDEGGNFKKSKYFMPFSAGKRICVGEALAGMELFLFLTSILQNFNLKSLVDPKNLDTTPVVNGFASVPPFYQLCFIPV
Sequence of Sphingosine 1-phosphate receptor 3 (Q99500 whole entry): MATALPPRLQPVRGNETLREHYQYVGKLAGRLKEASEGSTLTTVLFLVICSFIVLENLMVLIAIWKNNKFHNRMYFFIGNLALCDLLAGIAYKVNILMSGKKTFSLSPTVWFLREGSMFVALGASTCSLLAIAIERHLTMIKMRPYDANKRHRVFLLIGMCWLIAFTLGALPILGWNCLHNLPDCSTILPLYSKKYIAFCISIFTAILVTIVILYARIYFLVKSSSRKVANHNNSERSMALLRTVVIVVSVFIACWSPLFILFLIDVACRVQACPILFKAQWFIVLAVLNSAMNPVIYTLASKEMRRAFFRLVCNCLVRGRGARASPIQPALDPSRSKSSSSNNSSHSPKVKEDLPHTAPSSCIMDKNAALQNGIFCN

## O=C(O)C1CN(Cc2ccc3c(c2)CCc2c-3noc2-c2onc(-c3ccccc3)c2C(F)(F)F)C1
[1]
  Tmax: 4 h
[2]
  Vd: 4.8 L/kg
[3]
  Activity: 80%
[4]
  IC50: 0.00038 µM
[5]
  half-life: > 2 h
[6]
  ED50: 0.05 mg/kg
[7]
  half-life: > 2 h
[8]
  half-life: 15 h
[9]
  half-life: 7.9 h
[10]
  fraction unbound: 0.007
[11]
  IC50: > 40 µM
[12]
  Tmax: 8 h
[13]
  bioavailability: 43%
[14]
  IC50: 14 µM
[15]
  Cmax: 140 nM
[16]
  fraction unbound: 0.004
[17]
  AUC: 3.4 µM·h
[18]
  half-life: > 2 h
[19]
  IC50: 2 µM
[20]
  Tmax: 3 h
[21]
  Vd: 3.6 L/kg
[22]
  concentration at 4 h: 55 nM
[23]
  bioavailability: 95%
[24]
  IC50: > 40 µM
[25]
  EC50: > 50 µM
[26]
  EC50: 4.4 µM
[27]
  EC50: 0.032 nM
[28]
  AUC: 30.3 µM·h
[29]
  Vd: 2.2 L/kg
